One series deals with MDA-MB-468. Nature of the series: Antitumor activity against human MDA-MB-468 cells after 72 hrs by MTT assay. It counts as functional, cell-based. The note with it: MDA-MB-468, 72 h. Summed up:
(§1)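 Cells seeded in 96-well plates; compounds added 24 h after seeding and left on for 72 h. Viable cells read spectrophotometrically after MTS tetrazolium staining, with dye conversion taken as proportional to live cells. IC50 for each cell line derived from dose–response curves.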

The test system of the next series is CCRF-CEM. Put plainly: Antitumor activity against human CCRF-CEM cells after 72 hrs by MTT assay. It counts as functional, cell-based. Put shortly:
as §1

A further series deals with DU-145. Put plainly: Antitumor activity against human Du145 cells after 72 hrs by MTT assay. It counts as functional, cell-based. The note with it: DU-145, 72 h. Summed up:
as §1
Background: Formazan colour is commonly taken as a measure of viable cells.

The test system of the next series is NCI-H446. Nature of the series: Antitumor activity against human NCI-H446 cells after 72 hrs by MTT assay. The series is classed as functional, cell-based. The conditions noted are these: NCI-H446, 72 h. Summed up: as §1
The subject of another series is Rotifers. Put plainly: Toxicity against Rotifers assessed as feeding at 10 ppm after 45 mins by injestion toxicity assay. It counts as organism-based. The conditions noted are these: rotifera, in vivo, 0.75 h.
Series [1] in a line: Antitumor activity against human LNCaP-FGC cells after 72 hrs by MTT assay. It counts as functional, cell-based. The conditions noted are these: LNCaP-Clone-FGC. Summed up: as §1
The next series relates to DU-4475. Nature of the series: Antitumor activity against human DU4475 cells after 72 hrs by MTT assay. The series is classed as functional, cell-based. The note with it: DU-4475, 72 h.
For another series, the system named is PC-3. Nature of the series: Antitumor activity against human PC3 cells after 72 hrs by MTT assay. The series is classed as functional, cell-based. The note with it: PC-3, 72 h. Put shortly: as §1
Series [2] can be described thus: Antitumor activity against human A2780/DDP-S cells after 72 hrs by MTT assay. It counts as functional, cell-based. The conditions noted are these: A2780, 72 h. Summed up: as §1
A further series deals with SHP77. Put plainly: Antitumor activity against human SHP77 cells after 72 hrs by MTT assay. It counts as functional, cell-based. The conditions noted are these: SHP77, 72 h. Summed up:
as §1

The subject of a further series is MDA-MB-231. Nature of the series: Antitumor activity against human MDA-MB-231 cells after 72 hrs by MTT assay. It counts as functional, cell-based. The conditions noted are these: MDA-MB-231, 72 h. Put shortly:
as §1

The next series relates to BT-549. Put plainly: Antitumor activity against human BT549 cells after 72 hrs by MTT assay. The conditions noted are these: BT-549, 72 h. It counts as functional, cell-based. Summed up: as §1
The test system of a further series is HCT-116. Nature of the series: Antitumor activity against human HCT116 cells after 72 hrs by MTT assay. It counts as functional, cell-based. The conditions noted are these: HCT-116, 72 h. Summed up: as §1
Series [3] relates to Lindra thalassiae. Nature of the series: Antifungal activity against Lindra thalassiae ATCC 56663 after 6 days. The series is classed as functional, organism-based. The note with it: Lindriella thalassiae, ATCC 56663, 144 h. Put shortly:
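Growth inhibition of marine fungal pathogen Lindra thalassiae ATCC 56663. IC50 derived from dose–response curves.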

Series [4] has as its system Lindra thalassiae. Put plainly: Antifungal activity against Lindra thalassiae ATCC 56663 at 0.67 mg/mL after 6 days. The series is classed as functional, Lindriella thalassiae.

SMILES strings stand for the structures.

Usually IC50 stands for the midpoint of a concentration-inhibition curve. Read a low IC50 as higher potency.

As to `CC(C)=CC(=O)C[C@@H](C)[C@H]1CC[C@@]2(C)[C@@H]3CC[C@H]4[C@](C)(COS(=O)(=O)[O-])[C@@H](OS(=O)(=O)[O-])CC[C@@]45C[C@@]35CC[C@]12C.[Na+].[Na+]`, the concentration for half-maximal inhibition (IC50) (in the series on MDA-MB-468; in the series on CCRF-CEM; in the series with DU-145; in the series with NCI-H446; in series [1]; in the series on DU-4475) was 31 µM in each case. The concentration for half-maximal inhibition (IC50) (with PC-3; in series [2]; with SHP77; with MDA-MB-231; in the series on BT-549; in the series with HCT-116) was 31 µM throughout. Also, in the series on Rotifers, the Activity was found to be 9%.
On to `CC(C)C[C@H](O)C[C@@H](C)[C@H]1CC[C@@]2(C)[C@@H]3CC[C@H]4[C@](C)(COS(=O)(=O)[O-])[C@@H](OS(=O)(=O)[O-])CC[C@@]45C[C@@]35CC[C@]12C.[Na+].[Na+]`, for which the IC50 in the series with MDA-MB-468 was found to be 31 µM; in the series with CCRF-CEM, 31 µM; with DU-145, 31 µM; in the series on NCI-H446, 31 µM; in [1], 31 µM; in the series with Lindra thalassiae [3], 26 µM. Besides, the 50% inhibitory concentration (IC50) (in the series with DU-4475; in the series on PC-3; in [2]; with SHP77; in the series with MDA-MB-231; in the series on BT-549) was 31 µM each time. The compound also yielded a concentration for half-maximal inhibition (IC50) in the series on HCT-116 of 31 µM. The Activity with Rotifers came to 9%; with Lindra thalassiae [4], 670 µg/mL.
On to `CC(C)C[C@H](O)C[C@@H](C)[C@H]1CC[C@@]2(C)[C@@H]3CC[C@H]4[C@](C)(COS(=O)(=O)O)[C@@H](O)CC[C@@]45C[C@@]35CC[C@]12C`, for which, in the series on Lindra thalassiae [3], the half-maximal inhibitory concentration (IC50) was 55 µM.
`CC(C)CC(=O)C[C@@H](C)[C@H]1CC[C@@]2(C)C3=C(CC[C@]12C)[C@@]1(C)CC[C@H](OS(=O)(=O)[O-])[C@@](C)(COS(=O)(=O)[O-])[C@@H]1CC3.[Na+].[Na+]`: the IC50 (in the series on MDA-MB-468; in the series on CCRF-CEM; in the series on DU-145; with NCI-H446; in series [1]; in the series on DU-4475) was 31 µM throughout. Besides, the IC50 (in the series on PC-3; in [2]; in the series on SHP77; in the series with MDA-MB-231; with BT-549; in the series with HCT-116) was 31 µM in each case. For the same compound, in the series on Rotifers, the Activity is given as 9%.
Consider `CC(C)=CC(=O)C[C@@H](C)[C@H]1CC[C@@]2(C)[C@@H]3CC[C@H]4[C@](C)(CO)[C@@H](OS(=O)(=O)[O-])CC[C@@]45C[C@@]35CC[C@]12C.[Na+]`, for which the concentration for half-maximal inhibition (IC50) (in the series with MDA-MB-468; in the series with CCRF-CEM; with DU-145; with NCI-H446; in [1]; in the series with DU-4475) was 6 µM in each case. The IC50 (in the series on PC-3; in [2]; in the series on SHP77; in the series with MDA-MB-231; in the series on BT-549; in the series on HCT-116) was 6 µM throughout. The Activity with Rotifers is 9%.
As to `CC(C)=CC(=O)C[C@@H](C)[C@H]1CC[C@@]2(C)[C@@H]3CC[C@H]4[C@](C)(COS(=O)(=O)[O-])[C@@H](O)CC[C@@]45C[C@@]35CC[C@]12C.[Na+]`, the half-inhibitory concentration (IC50) (in the series on MDA-MB-468; with CCRF-CEM; in the series with DU-145; in the series on NCI-H446; in series [1]; in the series on DU-4475) was 6 µM throughout. In addition, the IC50 (with PC-3; in [2]; with SHP77; in the series on MDA-MB-231; in the series with BT-549; in the series on HCT-116) was 6 µM each time. The Activity in the series on Rotifers was 9%.
As for `CC(C)CC(=O)C[C@@H](C)[C@H]1CC[C@@]2(C)[C@@H]3CC[C@H]4[C@](C)(COS(=O)(=O)[O-])[C@@H](OS(=O)(=O)[O-])CC[C@@]45C[C@@]35CC[C@]12C.[Na+].[Na+]`, the half-inhibitory concentration (IC50) (with MDA-MB-468; in the series on CCRF-CEM; in the series on DU-145; with NCI-H446; in series [1]; in the series with DU-4475) was 31 µM each time. Moreover, the IC50 (in the series on PC-3; in series [2]; with SHP77; with MDA-MB-231; in the series on BT-549; in the series on HCT-116) was 31 µM throughout. The Activity in the series on Rotifers worked out at 9%.
On to `CC(C)C[C@H](O)C[C@@H](C)[C@H]1CC[C@@]2(C)[C@@H]3CC[C@H]4[C@](C)(CO)[C@@H](OS(=O)(=O)O)CC[C@@]45C[C@@]35CC[C@]12C`, for which the IC50 with Lindra thalassiae [3] stood at 30 µM.
`CC(C)=CC(=O)C[C@@H](C)[C@H]1CC[C@@]2(C)[C@@H]3CC[C@H]4[C@](C)(CO)[C@@H](O)CC[C@@]45C[C@@]35CC[C@]12C`: the IC50 (in the series with MDA-MB-468; in the series on CCRF-CEM; with DU-145; in the series with NCI-H446; in [1]; in the series on DU-4475) was 6 µM throughout. The concentration for half-maximal inhibition (IC50) (with PC-3; in series [2]; with SHP77; in the series on MDA-MB-231; with BT-549; in the series on HCT-116) was 6 µM each time. Further, the Activity in the series on Rotifers is listed as 9%.

The record behind these values is ChEMBL document CHEMBL1156657, “Structures and absolute configurations of sulfate-conjugated triterpenoids including an antifungal chemical defense of the green macroalga Tydemania expeditionis” (J Nat Prod, 2008).
